In PMC6531306 (Theranostics, 2019):

Tests used:
[1] = test system: isolated a and a'c domains of PDI; experiment: PDI reductase assay with isolated domains; type: biochemical; settings: domains 1.6 μM; PACMA31 100 μM, 35G8 1 μM
In short: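 Isolated His-tagged a and a'c domains were expressed in E. coli and Ni-NTA purified. Each domain was incubated with test compound for 45 min at room temperature in 100 mM sodium phosphate, 2 mM EDTA, 8 μM DTT, pH 7.0. DTT (100 μM) and insulin (130 μM) were then added, and aggregation of reduced insulin B chain was monitored at 650 nm.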

[2] = test system: U87MG xenografts; experiment: Mouse flank xenograft model of GBM; type: in vivo, mice; settings: TMZ 5 mg/kg oral gavage, five days/week, two weeks
In short: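 Athymic nude Foxn1nu mice (4–6 weeks) bore subcutaneous flank U87MG or D54 xenografts (250,000 cells in RPMI:Matrigel 1:1). From 100 mm3, they received test compound 20 mg/kg i.p. in 5 % DMSO/65 % 1,2-propanediol/30 % saline and/or TMZ 5 mg/kg in Ora-Plus by oral gavage, five days/week for two weeks. Body weight was recorded twice weekly.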

[3] = biological target: a domain of PDI (Homo sapiens, UniProt P07237); experiment: AMS assay; type: binding; settings: 20 μM domain, 40 μM compound, 1 h
Sequence of a domain of PDI (P07237 18-134 limits assumed): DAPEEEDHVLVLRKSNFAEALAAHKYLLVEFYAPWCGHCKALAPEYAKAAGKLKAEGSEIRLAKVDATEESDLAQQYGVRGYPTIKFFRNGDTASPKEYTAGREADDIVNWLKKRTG
In short: (§1)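 Isolated a or a'c domain (20 μM) was incubated with or without 40 μM test compound for 1 h in PBS at 25 °C. Free thiols were then blocked with 2 mM AMS. Samples were resolved by SDS-PAGE and stained with Coomassie blue.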

[4] = test system: D54, U87MG and A172 cells; experiment: Western blot of DNA repair and DDR proteins; type: cell-based, human; settings: 24 hours
In short: (§2)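 Protein was measured by BCA. Lysates were resolved on 10 % or 4–12 % gels and transferred to PVDF. Membranes were blocked (StartingBlock or 5 % BSA) and probed with primary antibodies. Detection used DyLight 800 infrared imaging or HRP secondaries with ECL.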

[5] = test system: PDI, PDIp, ERp57, ERp46, ERp72, P5, and ERp18; experiment: PDI reductase assay, panel of PDI family members; type: biochemical; settings: family members 1 μM, compound 40 μM
[6] = biological target: a'c domain of PDI (Homo sapiens, UniProt P07237); experiment: AMS assay; type: binding; settings: 20 μM domain, 40 μM compound, 1 h
Sequence of a'c domain of PDI (P07237 349-508 limits assumed): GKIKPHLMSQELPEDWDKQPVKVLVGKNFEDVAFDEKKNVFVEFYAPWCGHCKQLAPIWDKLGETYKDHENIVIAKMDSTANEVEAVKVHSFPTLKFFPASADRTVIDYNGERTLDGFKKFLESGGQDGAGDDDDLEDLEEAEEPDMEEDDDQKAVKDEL
In short: as §1

[7] = test system: Sox2; experiment: Western blot of stemness marker; type: cell-based; settings: Figure 4H
In short: as §2

[8] = test system: U87MG cells; type: cell-based, human; settings: Hallmark E2F Targets

CCN(C)C(=O)C1(CCOc2ccccc2)CCN(Cc2ccc(O)c(Cl)c2)CC1 [bepristat 1a] was tested, and the “inhibition of reductase activity of isolated domains” value [1] was “did not inhibit”.

In the case of C[C@]12CC[C@@H]3c4ccc(O)cc4CC[C@H]3[C@@H]1CC[C@@H]2O [Estradiol, estradiol], the “inhibition of reductase activity of isolated domains” value [1] is reported as “did not inhibit”.

Cn1nnc2c(C(N)=O)ncn2c1=O [TMZ, temozolomide] was tested, and the “decrease in body weight” value [2] was 15%.

For PACMA31, the “AMS binding to a domain thiols” value [3] was “blocked AMS binding”, the “E2F1 and RAD51 protein expression” value [4] was “dose-dependently lower” and the “selectivity among PDI family members” value [5] was “inhibits all tested PDI family enzymes”. The “AMS binding to a'c domain thiols” value [6] was “blocked AMS binding”, the “inhibition of reductase activity of isolated domains” value [1] was “inhibit reductase activity” and the Sox2 protein expression [7] was “dose-dependently abrogated”. The “genes of the E2F targets gene set downregulated” value [8] was 72%.
